The source made the active and inactive calls. No cut-off for these calls is given here.
How the values were obtained:
[1] = system: MDA-MB-231; test: Antitumor activity against human MDA-MB-231 cells after 6 days by SRB assay; assay type: functional, cell-based; details: MDA-MB-231, 144 h
In short: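 MDA-MB-231 cells in DMEM with 5% FBS, 37 °C, 5% CO2, seeded 1.3 × 10³ cells/well and adhered 24 h; treated 0.25 to 64 µM (five wells per treatment, vehicle EtOH or DMSO) for 6 days. TCA-fixed, SRB-stained, OD 540 nm. Proliferation index = OD at day 6 / OD at time zero; IC50 from means of three independent experiments.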

[2] = system: Aorta; test: Vasorelaxant activity in Wistar rat aortic rings assessed as reduction in KCL-induced contractile tone in presence of tetraethylammonium chloride; assay type: functional, tissue-based
[3] = system: Aorta; test: Vasorelaxant activity in Wistar rat aortic rings assessed as reduction in KCL-induced contractile tone at 30 uM; assay type: functional
In short: (§1)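 Endothelium-denuded thoracic aortic rings from male normotensive Wistar rats (250–350 g), equilibrated 60 min, precontracted with KCl 30 mM. Compounds added cumulatively at threefold increasing concentrations up to 30 µM. Efficacy is the maximal relaxation, or the response at 30 µM, as % of KCl tone. pIC50 is −log molar concentration halving tone, not calculated below 50% efficacy; mean ± SE, 5–10 experiments.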

[4] = system: Aorta; test: Vasorelaxant activity in Wistar rat aortic rings assessed as reduction in KCL-induced contractile tone; assay type: functional, tissue-based; in short: as §1

Row | Structure (SMILES) | IC50 [1] | Activity [2] | Emax at 30 µM [3] | IC50 [4]
1 | Oc1cc(O)cc(-c2cc3cc(O)ccc3o2)c1 | 46.1 µM | inactive | 77.2% | 15.5 µM
2 | Oc1cc(O)cc(-c2nc3cccc(O)c3s2)c1 | 18.1 µM | inactive | 76.8% | 15.5 µM
3 | Oc1cc(O)cc(-c2cc3ccc(O)cc3nc2Cl)c1 | 47.4 µM | inactive | 84.6% | 15.8 µM
4 | Oc1ccc(/C=C/c2cc(O)cc(O)c2)cc1 [RESVERATROL] | – | inactive | 83% | 6.92 µM
5 | Oc1ccc(-c2nc3cc(O)cc(O)c3s2)cc1 | 67.6 µM | inactive | 39.6% | –
6 | Oc1cc(O)cc(-c2cnc3cc(O)ccc3c2)c1 | 17.4 µM | – | 17.2% | –
7 | Oc1ccc(-c2nc3c(O)cc(O)cc3s2)cc1 | > 100 µM | inactive | 80.6% | 12.6 µM
8 | Oc1cc(O)cc(-c2ccc3cc(O)ccc3c2)c1 | – | inactive | 78.5% | 12.9 µM
9 | O/N=C/c1ccc(-c2cc(O)cc(O)c2)cc1O [SALICYLALDOXIME] | – | Active | – | –
10 | Oc1cc(O)cc(-c2nc3ccc(O)cc3s2)c1 | 19.4 µM | Active | 88.2% | 12 µM

Reference: ChEMBL document CHEMBL1240520, “Synthesis of heterocycle-based analogs of resveratrol and their antitumor and vasorelaxing properties” (Bioorg Med Chem, 2010)
